Experimental data reported in ChEMBL document CHEMBL1132688, “Synthesis of a series of 4-benzyloxyaniline analogues as neuronal N-type calcium channel blockers with improved anticonvulsant and analgesic properties” (J Med Chem, 1999).
Converted amounts (≈) assume the structure as drawn.

Assays:
[1] = solubility at pH 4; format: physicochemical; conditions: buffer
[2] = solubility at pH 7.4; format: physicochemical; conditions: buffer
Method in brief: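 DMSO solution diluted 20-fold into PBS with 25 mM potassium phosphate pH 7.4 (final 5% DMSO) to precipitate; stirred 1 h at 22 °C, centrifuged 20000g 5 min; supernatant quantified by HPLC against DMSO standard.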

[3] = organism: Mus musculus; assay: Anticonvulsant activity against audiogenic seizure model using DBA/2 mice; format: functional
Method in brief: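 Male DBA/2 mice, 3–4 weeks old (6.5–12 g, 20–23 days); iv dosing into retro-orbital sinus, tested 15 or 45 min later. Sound stimulus in enclosed chamber until tonic extension or max 60 s. Tonic seizure occurrence used for ED50 by probit analysis; each mouse used once per time/dose point.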

[4] = target: Voltage-dependent N-type calcium channel subunit alpha-1B (Homo sapiens, UniProt Q00975); assay: Inhibition of N-type calcium channels in IMR32 human neuroblastoma cells; format: functional
Method in brief: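 Differentiated IMR32 cells (dibutyryl cAMP 1 mM + BrdU 2.5 μM, 7–13 days), Indo-1 AM loaded; 10 min compound preincubation at 30 °C with 5 μM nitrendipine; high-K+ depolarization, fluorescence ratio 400/490 nm (ex 350 nm). Percent inhibition of K+-evoked Ca2+ rise; IC50 from five-point curves, four-parameter logistic fit.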

[5] = test system: Mus musculus; assay: Anticonvulsant activity at 30 mg/kg tested against audiogenic seizure model using DBA/2 mice; format: functional
Method in brief: (§1)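 Male DBA/2 mice, 3–4 weeks old (6.5–12 g, 20–23 days), n = 5 per dose, given iv into retro-orbital sinus; tested 15 or 45 min post-dose with sound stimulus until tonic extension or max 60 s. Value is percentage of mice without tonic seizure.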

[6] = test system: Mus musculus; assay: Anticonvulsant activity at 10 mg/kg tested against audiogenic seizure model using DBA/2 mice; format: functional; method in brief: as §1

Sequence of Voltage-dependent N-type calcium channel subunit alpha-1B (Q00975 whole entry): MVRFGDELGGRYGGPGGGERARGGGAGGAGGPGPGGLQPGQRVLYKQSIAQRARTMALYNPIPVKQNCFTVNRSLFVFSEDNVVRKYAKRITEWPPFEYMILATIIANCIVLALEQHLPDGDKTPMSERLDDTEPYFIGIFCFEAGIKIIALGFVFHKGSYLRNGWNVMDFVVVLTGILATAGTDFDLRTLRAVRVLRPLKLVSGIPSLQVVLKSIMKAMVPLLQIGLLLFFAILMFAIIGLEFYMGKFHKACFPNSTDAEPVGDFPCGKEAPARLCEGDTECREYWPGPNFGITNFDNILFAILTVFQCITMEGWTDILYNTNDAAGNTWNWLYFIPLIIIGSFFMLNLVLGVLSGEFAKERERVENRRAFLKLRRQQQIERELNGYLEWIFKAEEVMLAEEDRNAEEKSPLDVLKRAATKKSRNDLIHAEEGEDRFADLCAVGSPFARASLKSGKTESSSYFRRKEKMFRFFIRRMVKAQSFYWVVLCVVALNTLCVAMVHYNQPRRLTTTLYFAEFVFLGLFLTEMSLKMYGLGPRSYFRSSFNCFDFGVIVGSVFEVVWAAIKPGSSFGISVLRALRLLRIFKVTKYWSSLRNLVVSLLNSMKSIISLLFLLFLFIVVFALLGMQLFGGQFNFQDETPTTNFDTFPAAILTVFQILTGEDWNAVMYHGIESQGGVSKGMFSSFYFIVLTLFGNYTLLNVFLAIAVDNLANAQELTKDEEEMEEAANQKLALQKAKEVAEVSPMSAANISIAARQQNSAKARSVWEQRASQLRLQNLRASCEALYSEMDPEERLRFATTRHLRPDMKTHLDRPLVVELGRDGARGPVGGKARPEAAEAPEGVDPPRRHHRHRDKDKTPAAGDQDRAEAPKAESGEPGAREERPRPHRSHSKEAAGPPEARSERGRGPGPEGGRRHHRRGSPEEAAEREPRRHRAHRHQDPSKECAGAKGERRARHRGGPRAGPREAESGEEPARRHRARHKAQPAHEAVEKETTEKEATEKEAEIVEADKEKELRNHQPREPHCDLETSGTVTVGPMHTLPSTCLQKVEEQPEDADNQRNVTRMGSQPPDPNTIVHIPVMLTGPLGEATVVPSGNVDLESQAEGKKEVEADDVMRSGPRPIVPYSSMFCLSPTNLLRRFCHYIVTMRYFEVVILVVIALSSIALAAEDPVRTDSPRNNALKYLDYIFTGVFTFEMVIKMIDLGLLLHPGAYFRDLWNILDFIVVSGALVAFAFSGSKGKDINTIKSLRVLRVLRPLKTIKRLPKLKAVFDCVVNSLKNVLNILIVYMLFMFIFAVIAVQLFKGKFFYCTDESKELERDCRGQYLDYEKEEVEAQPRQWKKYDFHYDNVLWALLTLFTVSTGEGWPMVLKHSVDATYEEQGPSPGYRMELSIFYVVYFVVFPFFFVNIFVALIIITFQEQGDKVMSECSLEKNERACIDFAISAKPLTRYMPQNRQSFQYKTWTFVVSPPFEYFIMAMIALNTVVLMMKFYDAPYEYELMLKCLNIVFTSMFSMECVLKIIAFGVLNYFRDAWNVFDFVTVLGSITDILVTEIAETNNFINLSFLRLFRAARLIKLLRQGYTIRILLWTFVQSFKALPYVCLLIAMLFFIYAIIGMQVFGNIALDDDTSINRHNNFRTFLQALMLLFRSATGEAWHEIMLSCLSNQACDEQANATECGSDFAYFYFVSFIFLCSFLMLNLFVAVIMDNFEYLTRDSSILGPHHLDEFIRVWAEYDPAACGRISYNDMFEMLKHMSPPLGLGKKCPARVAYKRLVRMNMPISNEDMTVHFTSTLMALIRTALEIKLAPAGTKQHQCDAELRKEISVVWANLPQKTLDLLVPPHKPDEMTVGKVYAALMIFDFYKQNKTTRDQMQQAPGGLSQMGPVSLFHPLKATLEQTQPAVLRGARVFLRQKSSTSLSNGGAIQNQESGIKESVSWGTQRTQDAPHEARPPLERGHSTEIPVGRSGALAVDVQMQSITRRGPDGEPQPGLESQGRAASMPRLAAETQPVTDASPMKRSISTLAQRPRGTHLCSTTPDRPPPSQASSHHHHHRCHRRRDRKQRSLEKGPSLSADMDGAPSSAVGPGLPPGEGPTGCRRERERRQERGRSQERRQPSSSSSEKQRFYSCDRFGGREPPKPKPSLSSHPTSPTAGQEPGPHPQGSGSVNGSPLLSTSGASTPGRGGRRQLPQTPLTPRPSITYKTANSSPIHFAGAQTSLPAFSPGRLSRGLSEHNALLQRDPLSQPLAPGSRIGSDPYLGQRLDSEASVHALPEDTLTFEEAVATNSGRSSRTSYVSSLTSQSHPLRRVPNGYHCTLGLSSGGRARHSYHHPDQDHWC

IC50 [4] [nM]	Structure (SMILES)	Anticonulsant activity [5] [%]	other results
	CCN(c1ccc(OCc2ccccc2)cc1)C1CCN(C(=O)[C@H](CC(C)C)NC(=O)N2CCCCCC2)CC1	0	
1000	CC(C)=CCN(C[C@H](C)NC(=O)[C@H](CC(C)C)NC(=O)N1CCCCCC1)c1ccc(OCc2ccccc2)cc1		
	CC(C)=CCN(c1ccc(OCc2ccccc2)cc1)C1CCN(C(=O)[C@H](CC(C)C)NCCC(C)C)CC1		Anticonulsant activity [6]: 20%
	CC(C)=CCN(c1ccc(OCc2ccccc2)cc1)C1CCN(C(=O)[C@H](CC(C)C)NC(=O)N2CCCCCC2)CC1	0	
1500	CC(C)=CCN(c1ccc(OCc2ccccc2)cc1)C1CCCN(C(=O)[C@H](CC(C)C)NC(=O)N2CCCCCC2)C1 (stereo partly drawn)		
4600	CC(C)C[C@H](NC(=O)N1CCCCCC1)C(=O)N1CCC(N(CCC(C)O)c2ccc(OCc3ccccc3)cc2)CC1 (stereo partly drawn)		solubility [2]: 4 µM (≈ 2.37 µg/mL)
	CC(C)C[C@H](NC(=O)N1CCCCCC1)C(=O)N1CCC(Nc2ccc(OCc3ccccc3)cc2)CC1	60	

Structure (SMILES)	IC50 [4] [nM]	Anticonulsant activity [5] [%]	other results
CC(C)=CCN(c1ccc(OCc2ccccc2)cc1)C1CCN(C(=O)[C@@H](N)CC(C)C)CC1	670		solubility [1]: 100000 µM (≈ 46400 µg/mL); solubility [2]: 87 µM (≈ 40.3 µg/mL); ED50 [3]: 6 mg/kg
CC(C)=CCN(c1ccc(OCc2ccccc2)cc1)C1CCNCC1	4700		
